The nature of data set [1]: Gametocytocidal activity against Plasmodium berghei ANKA 25R/10 infected in Balb/C mouse assessed as infected mosquitoes at 15 mg/kg, ip after 2 hrs feed Anopheles stephensi mosquitoes for 2 hrs on compound treated animals measured after 10 days post feed by stereomicroscopy (reference value: 80%). It counts as functional. Conditions: route intraperitoneal. The essentials: (§1)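 Balb C mice infected ip with 10^7 P. berghei ANKA 25R/10-parasitised erythrocytes. At day 4, once gametocytes were seen on Giemsa films, mice were grouped (six per group). A single ip dose of 15 mg/kg was given, with saline-treated controls run separately for each compound. After 2 h, anaesthetised mice were fed to A. stephensi. Midgut oocysts counted at day 10 post-feed; reported as % infected mosquitoes and mean oocysts per mosquito.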

The subject of another data set is Plasmodium berghei ANKA. The data set can be described thus: Gametocytocidal activity against Plasmodium berghei ANKA 25R/10 infected in Balb/C mouse assessed as reduction in number of oocysts per mosquito at 15 mg/kg, ip after 2 hrs feed Anopheles stephensi mosquitoes for 2 hrs on compound treated animals measured after 10 days post feed by stereomicroscopy. In kind it is functional, organism-based. Set-up: dose 15 mg/kg. The method, boiled down: as §1

A short description of data set [2]: Dissociation constant, pKa of the compound. It counts as physicochemical.
Data set [3] has as its system Plasma. In words: Prodrug activation in 50% human plasma assessed as rate constant by HPLC analysis. In kind it is cell-free. The method, boiled down: (§2)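 Pooled heparinised plasma from healthy donors, stored at -70 °C, diluted to 50% (v/v) with pH 7.4 isotonic phosphate buffer. Carbamate added from 10^-2 M stock, 37 °C. Aliquots quenched into acetonitrile, then HPLC quantitation of substrate, primaquine and, for aryl esters, phenol against standards. First-order k_plasma determined in triplicate.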

Data set [4] can be described thus: Alkaline hydrolysis of the compound assessed as rate constant by HPLC analysis. In kind it is physicochemical. The method, boiled down: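 Borate and NaOH buffers with 20% (v/v) acetonitrile, ionic strength 0.5 M (NaClO4), 37 °C. Alkyl carbamates followed by HPLC (RP-8 column, acetonitrile/water/KH2PO4 1 M 55:40:5) as substrate loss and primaquine formation; aliquots neutralised with HCl before injection; aryl carbamates by fixed-wavelength UV decay of substrate. Second-order constant k_OH.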

The test system of data set [5] is Plasma. In words: Half life for prodrug activation in 50% human plasma by HPLC analysis. In kind it is cell-free. The method, boiled down:
as §2

Data set [6] can be described thus: Octanol-phosphate buffer partition coefficient, log D of the compound at pH 7.4 after 30 mins by HPLC analysis. In kind it is physicochemical. The essentials:
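1-Octanol and pH 7.4 phosphate buffer, mutually pre-saturated, 22 °C. Compound dissolved in octanol and the mixture shaken 30 min to equilibrium. Each phase assayed by HPLC, and D taken as the octanol/buffer peak-area ratio. Mean of three experiments.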

Data set [7] is described as follows: Half life in aqueous buffer pH 7.4 by HPLC analysis. It counts as physicochemical. The essentials: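 Non-enzymatic hydrolysis in pH 7.4 phosphate buffer, 20% (v/v) acetonitrile, 37 °C. Reaction followed by HPLC (RP-8 column, acetonitrile/water/KH2PO4 eluant) monitoring substrate loss and primaquine formation.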
The test system of data set [8] is Liver. The data set can be described thus: Half life for prodrug activation in rat liver homogenate by HPLC analysis. In kind it is tissue-based. Particulars: in vitro. The method, boiled down:
(§3)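 Liver homogenate at 2 mg protein/mL in pH 7.4 PBS, 37 °C, with NADPH-generating system (glucose-6-phosphate 6.25 mM, NADP 1.25 mM, MgCl2 6 mM, G6PDH 2.5 U/mL). Substrates dissolved in PBS at initial 0.25–5.0 mM. HPLC followed substrate loss and primaquine formation. First-order k_liver determined in triplicate.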

For data set [9], the system named is Liver. In words: Prodrug activation in rat liver homogenate assessed as rate constant by HPLC analysis. It counts as tissue-based. Conditions: tissue homogenate. The method, boiled down: as §3
Data set [10] has as its system Plasma. The data set can be described thus: Prodrug activation in 50% human plasma preincubated with 20 mM DIFP by HPLC analysis. In kind it is cell-free. The method, boiled down: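 Same 50% human plasma incubation at 37 °C with HPLC monitoring, but plasma pre-incubated with 20 mM DIFP to inhibit serine cholinesterase before substrate addition.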
Data set [11] concerns Liver. The data set can be described thus: Prodrug activation in rat liver homogenate assessed as primaquine release by HPLC analysis. Particulars: tissue homogenate. In kind it is tissue-based. The method, boiled down:
as §3

The nature of data set [12]: Gametocytocidal activity against Plasmodium berghei ANKA 25R/10 infected in Balb/C mouse assessed as infected mosquitoes at 15 mg/kg, ip after 2 hrs feed Anopheles stephensi mosquitoes for 2 hrs on compound treated animals measured after 10 days post feed by stereomicroscopy (reference value: 91%). It counts as functional. Conditions: route intraperitoneal. The method, boiled down:
as §1

Data set [13] concerns Plasma. In words: Stability of the compound in 50% human plasma for 3 hrs by HPLC analysis. It counts as ADME, cell-free. The method, boiled down: as §2

The term pKa denotes the pH at which an ionisable group is half protonated. Low readings indicate a stronger acid or weaker base, high ones a weaker acid or stronger base. The term logD denotes the decadic logarithm of the distribution of all forms, ionised or not, between an organic phase and buffer at a given pH. Read a low logD as a more hydrophilic compound. What is called half-life is how long it takes for the measured level to halve. A lower half-life goes with fast loss.

Calls of active or inactive are those of the source. The rule behind the calls is not given here. Where only a bound is given, the exact number is not on record here.

With `COc1cc(NC(C)CCCN)c2ncccc2c1` (centres undefined) [PRIMAQUINE], the Activity in data set [1] is 3.9%. The outcome with Plasmodium berghei ANKA was Active.
In [2], `COc1ccc(OC(=O)NCCCC(C)Nc2cc(OC)cc3cccnc23)cc1` (centres undefined) showed a pKa of 10.2. Also, the results for the Drug metabolism in the data set on Plasma [3] and with Liver [9] were 2.45 ×10⁻⁵ /s and 6.7 ×10⁻² /hr, respectively. Further, the Activity in data set [4] amounted to 9.1 ×10⁻¹ /M/s; in data set [1], 74%. The t1/2 was 7.78 h with Plasma [5] and 10.3 h in the data set with Liver [8]. The compound further showed a log distribution coefficient (logD) at 0.5 h in data set [6] of 4.23. In addition, the half-life in data set [7] is more than 720 h.
In data set [2], `COc1cc(NC(C)CCCNC(=O)Oc2ccc(Cl)cc2)c2ncccc2c1` (centres undefined) returned a pKa of 9.38. Besides, the Drug metabolism is reported as 3.06 ×10⁻⁴ /s in the data set with Plasma [3], 5.85 ×10⁻² /hr in the data set with Liver [9] and “Not Active” with Plasma [10]. The Activity in data set [4] stood at 7.17 M⁻¹ s⁻¹. In addition, the t1/2 in the data set with Plasma [5] was determined as 0.638 h; with Liver [8], 11.8 h. Also, in data set [6], the pH-dependent lipophilicity (logD) at 0.5 h came to 4.44. In data set [7], this compound had a half-life of 96 h.
In [2], `COc1cc(NC(C)CCCNC(=O)Oc2ccccc2)c2ncccc2c1` (centres undefined) registered a pKa of 9.95. Further, the Drug metabolism in the data set with Plasma [3] was determined as 5.34 ×10⁻⁵ /s; in the data set with Liver [9] it was 7.26 ×10⁻² /hr. For the same compound, the Activity in [4] came out at 2.64 M⁻¹ s⁻¹; in data set [1] it was 65%. Further, the t1/2 with Plasma [5] worked out at 3.62 h; in the data set with Liver [8], 9.5 h. Also, the result in the data set on Plasmodium berghei ANKA was Active. The compound also returned a pH-dependent lipophilicity (logD) at 0.5 h in data set [6] of 4.27. In addition, in data set [7], the half-life was 288 h.
In data set [2], `COc1cc(NC(C)CCCNC(=O)OCC(F)(F)F)c2ncccc2c1` (centres undefined) yielded a pKa of 12.4. The values for the Drug metabolism entry in the data set with Liver [11] and with Liver [9] were “Not Active” and 5.04 ×10⁻² /hr, respectively. In addition, the Activity came to 3.95 ×10⁻³ /M/s in data set [4] and 72% in [12]. This compound also gave a log distribution coefficient (logD) at 0.5 h in data set [6] of 3.41. Further, in the data set with Plasma [13], the Stability result is on record as “Stable”. The t1/2 with Liver [8] came to 13.7 h.
Regarding `CCOC(=O)NCCCC(C)Nc1cc(OC)cc2cccnc12` (centres undefined), in [2], the pKa turned out to be 15.9. The Drug metabolism entry is listed as “Not Active” with Liver [11] and 4.56 ×10⁻² /hr with Liver [9]. For the same compound, the results for the Activity in data set [4] and in [12] were 9.34 ×10⁻⁷ /M/s and 19%, respectively. The outcome with Plasmodium berghei ANKA was Active. In addition, the logD at 0.5 h in data set [6] came out at 3.02. The Stability entry with Plasma [13] is “Stable”. The t1/2 in the data set with Liver [8] was 15.1 h.
Regarding `CCCCCCOC(=O)NCCCC(C)Nc1cc(OC)cc2cccnc12` (centres undefined), the figures for the Drug metabolism entry in the data set on Liver [11] and with Liver [9] were “Not Active” and 6.63 ×10⁻² /hr, respectively. For the same compound, the Activity was 3.49 ×10⁻⁷ /M/s in [4] and 24% in data set [12]. Besides, the result in the data set on Plasmodium berghei ANKA was Active. The compound further had a logD at 0.5 h in data set [6] of 4.64. The Stability result with Plasma [13] was “Stable”. The t1/2 in the data set with Liver [8] was determined as 10.4 h.
`CCOC(=O)COC(=O)NCCCC(C)Nc1cc(OC)cc2cccnc12` (centres undefined): the pKa in [2] turned out to be 12.9. The Activity in [4] came out at 2.5 M⁻¹ s⁻¹. Also, the pH-dependent lipophilicity (logD) at 0.5 h in [6] was 3.09. Also, the half-life in data set [7] was 240 h.
In data set [2], `COc1cc(NC(C)CCCNC(=O)Oc2ccc([N+](=O)[O-])cc2)c2ncccc2c1` (centres undefined) yielded a pKa of 7.14. The Activity in [4] turned out to be 2.4 ×10⁴ /M/s. Besides, the t1/2 with Plasma [5] was 0.00267 h. The logD at 0.5 h in data set [6] amounted to 4.23. The compound also yielded a half-life in data set [7] of 0.035 h.

(Values after ChEMBL document CHEMBL1932916, “A carbamate-based approach to primaquine prodrugs: antimalarial activity, chemical stability and enzymatic activation” (Bioorg Med Chem, 2012).)
